Laboratory results as given in ChEMBL document CHEMBL1156597, “Structure-activity relationship of kahalalide F synthetic analogues” (J Med Chem, 2008).

Legend:
LoVo [1] = assay: Cytotoxicity against human LoVo cells after 48 hrs by SRB assay; type: functional; conditions: for CC50: read-out: LC50 (the source's name)
A549 = assay: Cytotoxicity against human A549 cells after 48 hrs by SRB assay; type: functional, cell-based; conditions: Homo sapiens, A549, 48 h; for GI50: read-out: GI50
How it was run: (§1)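 Cells grown in RPMI 1640 with 10% FBS and penicillin/streptomycin at 37 °C and 5% CO₂, trypsinized, then seeded at 5 × 10³/well. After 18 h drug-free attachment, samples in DMSO/EtOH/PBS (0.5:0.5:99) were added for 48 h continuous exposure. Cells were fixed with cold TCA (1 h, 4 °C) and stained with SRB (10 min). Tris-solubilized stain read at 490 nm. Triplicate wells, mean ± SD; GI₅₀ derived.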

SK-MEL-28 = assay: Cytotoxicity against human SK-MEL-28 cells after 48 hrs by SRB assay; type: functional, cell-based; conditions: Homo sapiens, SK-MEL-28, 48 h; for CC50: read-out: LC50 (the source's name); how it was run: as §1
[2] = Cytotoxicity against human HeLa-APL cells after 48 hrs by SRB assay; type: functional; how it was run: as §1
K562 = assay: Cytotoxicity against human K562 cells after 48 hrs by SRB assay; type: functional; conditions: K562, 48 h; for CC50: read-out: LC50 (the source's name); how it was run: as §1
HeLa = assay: Cytotoxicity against human HeLa cells after 48 hrs by SRB assay; type: functional; conditions: for CC50: read-out: LC50 (the source's name); how it was run: as §1
LNCaP = assay: Cytotoxicity against human LNcaP cells after 48 hrs by SRB assay; type: functional; conditions: for CC50: read-out: LC50 (the source's name); how it was run: as §1
LoVo [3] = assay: Cytotoxicity against human doxorubicin resistant LoVo cells after 48 hrs by SRB assay; type: functional; conditions: for CC50: read-out: LC50 (the source's name); how it was run: as §1
HT-29 = assay: Cytotoxicity against human HT29 cells after 48 hrs by SRB assay; type: functional, cell-based; conditions: Homo sapiens, HT-29, 48 h; for CC50: read-out: LC50 (the source's name); how it was run: as §1
SK-BR-3 = assay: Cytotoxicity against human SKBR3 cells after 48 hrs by SRB assay; type: functional; conditions: SK-BR-3, 48 h; for CC50: read-out: LC50 (the source's name); how it was run: as §1
DU-145 = assay: Cytotoxicity against human DU145 cells after 48 hrs by SRB assay; type: functional, cell-based; conditions: Homo sapiens, DU-145, 48 h; for CC50: read-out: LC50 (the source's name); how it was run: as §1
[4] = Cytotoxicity against human IGROV-ET cells after 48 hrs by SRB assay; type: functional; conditions: for CC50: read-out: LC50 (the source's name); how it was run: as §1
[5] = Cytotoxicity against human IGROV cells after 48 hrs by SRB assay; type: functional; conditions: for CC50: read-out: LC50 (the source's name); how it was run: as §1
PANC-1 = assay: Cytotoxicity against human PANC1 cells after 48 hrs by SRB assay; type: functional; conditions: PANC-1, 48 h; for CC50: read-out: LC50 (the source's name); how it was run: as §1

C=C1NC(=O)[C@H](Cc2ccccc2)NC(=O)[C@@H](C(C)C)NC(=O)[C@@H]([C@H](C)CC)NC(=O)[C@H](NC(=O)[C@H](NC(=O)[C@H](CCCN)NC(=O)[C@H]2CCCN2C(=O)[C@H](NC(=O)[C@@H](NC(=O)[C@@H](NC(=O)[C@H](NC(=O)CCCC(C)C)C(C)C)[C@@H](C)O)C(C)C)C(C)C)[C@H](C)CC)[C@H](C)OC(=O)[C@H](C(C)C)NC1=O
GI50 (LoVo [1]): 309 nM
TGI (LoVo [1]): 318 nM
CC50 (LoVo [1]): 295 nM
LC50 (A549): 1070 nM
TGI (A549): 1140 nM
GI50 (A549): 1200 nM
TGI (SK-MEL-28): 1130 nM
GI50 (SK-MEL-28; read-out: GI50): 1100 nM
CC50 (SK-MEL-28): 1160 nM
GI50 [2]: 893 nM
LC50 (concentration giving 50% net cell kill) [2]: 791 nM
TGI [2]: 842 nM
GI50 (K562): 2470 nM
TGI (K562): 3010 nM
CC50 (K562): 1950 nM
CC50 (HeLa): 646 nM
GI50 (LNCaP): 1440 nM
TGI (LNCaP): 1860 nM
CC50 (LNCaP): 1410 nM
GI50 (LoVo [3]): 393 nM
TGI (LoVo [3]): 3720 nM
CC50 (LoVo [3]): 235 nM
GI50 (HT-29): 638 nM
TGI (HT-29): 804 nM
CC50 (HT-29): 612 nM
TGI (SK-BR-3): 412 nM
GI50 (SK-BR-3; read-out: GI50): 458 nM
CC50 (SK-BR-3): 360 nM
GI50 (DU-145): 901 nM
GI50 (DU-145; read-out: GI50): 1110 nM
CC50 (DU-145): 730 nM
GI50 [4]: 366 nM
GI50 ([4]; read-out: GI50): 349 nM
CC50 [4]: 392 nM
GI50 [5]: 442 nM
GI50 ([5]; read-out: GI50): 630 nM
CC50 [5]: 334 nM
CC50 (PANC-1): 1790 nM

C/C=C1\NC(=O)[C@H](Cc2ccccc2)NC(=O)[C@@H](C(C)C)NC(=O)[C@@H]([C@H](C)CC)NC(=O)[C@H](NC(=O)[C@H](NC(=O)[C@H](CCCN)NC(=O)[C@H]2CCCN2C(=O)[C@H](NC(=O)[C@@H](NC(=O)[C@@H](NC(=O)[C@H](NC(=O)CCCCCC)C(C)C)[C@@H](C)O)C(C)C)C(C)C)[C@H](C)CC)[C@H](C)OC(=O)[C@H](C(C)C)NC1=O
GI50 (LoVo [1]): 320 nM
TGI (LoVo [1]): 324 nM
CC50 (LoVo [1]): 326 nM
LC50 (A549): 1150 nM
TGI (A549): 1160 nM
GI50 (A549): 1180 nM
GI50 (SK-MEL-28): 915 nM
GI50 (SK-MEL-28; read-out: GI50): 808 nM
CC50 (SK-MEL-28): 991 nM
GI50 [2]: 781 nM
LC50 (concentration giving 50% net cell kill) [2]: 864 nM
TGI [2]: 822 nM
GI50 (K562): 2740 nM
TGI (K562): 2970 nM
CC50 (K562): 1990 nM
GI50 (HeLa): 965 nM
TGI (HeLa): 882 nM
CC50 (HeLa): 806 nM
GI50 (LNCaP): 1090 nM
TGI (LNCaP): 863 nM
CC50 (LNCaP): 861 nM
GI50 (LoVo [3]): 264 nM
TGI (LoVo [3]): 244 nM
CC50 (LoVo [3]): 175 nM
GI50 (HT-29): 499 nM
TGI (HT-29): 583 nM
CC50 (HT-29): 1070 nM
GI50 (SK-BR-3): 36.3 nM
GI50 (SK-BR-3; read-out: GI50): 227 nM
CC50 (SK-BR-3): 363 nM
GI50 (DU-145): 880 nM
GI50 (DU-145; read-out: GI50): 848 nM
CC50 (DU-145): 895 nM
GI50 [4]: 304 nM
GI50 ([4]; read-out: GI50): 289 nM
CC50 [4]: 394 nM
GI50 [5]: 404 nM
GI50 ([5]; read-out: GI50): 354 nM
CC50 [5]: 421 nM
GI50 (PANC-1): 2360 nM
TGI (PANC-1): 3780 nM
CC50 (PANC-1): 2720 nM

C/C=C1\NC(=O)[C@H](Cc2ccccc2)NC(=O)[C@@H](C(C)C)NC(=O)[C@@H]([C@H](C)CC)NC(=O)[C@H](NC(=O)[C@H](NC(=O)[C@H](CCCN)NC(=O)[C@H]2CCCN2C(=O)[C@H](NC(=O)[C@@H](NC(=O)[C@H](Cc2ccccc2)NC(=O)[C@H](NC(=O)CCCC(C)C)C(C)C)C(C)C)C(C)C)[C@H](C)CC)[C@H](C)OC(=O)[C@H](C(C)C)NC1=O
GI50 (LoVo [1]): 332 nM
TGI (LoVo [1]): 296 nM
CC50 (LoVo [1]): 210 nM
LC50 (A549): 1330 nM
TGI (A549): 71.4 nM
GI50 (A549): 69.4 nM
GI50 (SK-MEL-28): 146 nM
GI50 (SK-MEL-28; read-out: GI50): 152 nM
CC50 (SK-MEL-28): 158 nM
GI50 [2]: 145 nM
LC50 (concentration giving 50% net cell kill) [2]: 282 nM
TGI [2]: 142 nM
GI50 (K562): 23.2 nM
TGI (K562): 106 nM
CC50 (K562): 1150 nM
GI50 (HeLa): 128 nM
TGI (HeLa): 137 nM
CC50 (HeLa): 352 nM
GI50 (LNCaP): 61.7 nM
TGI (LNCaP): 132 nM
CC50 (LNCaP): 777 nM
GI50 (LoVo [3]): 380 nM
TGI (LoVo [3]): 456 nM
CC50 (LoVo [3]): 252 nM
CC50 (HT-29): 68.3 nM
TGI (SK-BR-3): 351 nM
GI50 (SK-BR-3; read-out: GI50): 303 nM
CC50 (SK-BR-3): 352 nM
GI50 (DU-145): 166 nM
GI50 (DU-145; read-out: GI50): 191 nM
CC50 (DU-145): 321 nM
GI50 [4]: 197 nM
GI50 ([4]; read-out: GI50): 245 nM
CC50 [4]: 518 nM
GI50 [5]: 103 nM
GI50 ([5]; read-out: GI50): 175 nM
CC50 [5]: 478 nM
GI50 (PANC-1): 142 nM
TGI (PANC-1): 304 nM
CC50 (PANC-1): 1720 nM
